Measured values taken from ChEMBL document CHEMBL2407075, “Sulphonamido-quinoxalines: search for anticancer agent” (Eur J Med Chem, 2013).

How the values were obtained:
Format in all cases: functional
NCI-H460 = test: Growth inhibition of human NCI-H460 cells assessed as cell growth at 10^-7 M after 48 hrs by sulforhodamine B assay; conditions: NCI-H460, 48 h, read-out: Activity
A549 = test: Growth inhibition of human A549/ATCC cells assessed as cell growth at 10^-6 M after 48 hrs by sulforhodamine B assay; conditions: A549, 48 h, read-out: Activity
Outline: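 Five-dose NCI-60 run (0.01, 0.1, 1, 10 and 100 µM, as 10-fold dilutions from a DMSO stock made at 400× the top final level). Cells were grown in RPMI 1640 with 5% FBS and 2 mM glutamine and plated for 24 h. They were then exposed for 48 h at 37 °C and 5% CO2. TCA fixation was followed by SRB staining with A515 read-out. Percent growth was taken relative to time-zero and control plates.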

UACC-257 [1] = test: Growth inhibition of human UACC257 cells after 48 hrs by sulforhodamine B assay; conditions: UACC-257, 48 h, read-out: LC50 (the source's name)
Outline: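 NCI-60 screen. Cells grown in RPMI 1640 with 5% FBS and 2 mM L-glutamine, plated at 5000–40,000 cells/well and preincubated 24 h at 37 °C, 5% CO2. A time-zero plate is TCA-fixed at drug addition. DMSO stocks diluted in medium; five concentrations (0.01, 0.1, 1, 10, 100 µM). Exposure 48 h, then cold TCA fixation and 0.4% SRB staining, absorbance at 515 nm. GI50 is taken from the growth-percentage curve relative to time zero and control.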

MDA-MB-435 = test: Growth inhibition of human MDA-MB-435 cells assessed as cell growth at 10^-8 M after 48 hrs by sulforhodamine B assay; conditions: MDA-MB-435, 48 h, read-out: Activity
[2] = Growth inhibition of human Hs 578T cells assessed as cell growth at 10^-7 M after 48 hrs by sulforhodamine B assay; conditions: read-out: Activity
Outline: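 Five-dose screen at NCI. Cells in RPMI 1640 with 5% FBS and 2 mM L-glutamine, seeded at 5000–40,000 cells/well and grown 24 h at 37 °C, 5% CO2 before dosing, with time-zero plates TCA-fixed. Drug diluted from DMSO stock to 0.01, 0.1, 1, 10 and 100 µM final, 48 h. Cells fixed with cold TCA (10% final), stained with 0.4% SRB and read at 515 nm. Percent growth from Tz, control and test absorbances; GI50, TGI and LC50 from dose-response curves.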

OVCAR-8 = test: Growth inhibition of human OVCAR8 cells assessed as cell growth at 10^-4 M after 48 hrs by sulforhodamine B assay; conditions: OVCAR-8, 48 h, read-out: Activity
SNB-19 [3] = test: Growth inhibition of human SNB19 cells assessed as cell growth at 10^-4 M after 48 hrs by sulforhodamine B assay; conditions: SNB-19, 48 h, read-out: Activity
IGROV-1 [4] = test: Growth inhibition of human IGROV1 cells assessed as cell growth at 10^-7 M after 48 hrs by sulforhodamine B assay; conditions: IGROV-1, 48 h, read-out: Activity
IGROV-1 [5] = test: Growth inhibition of human IGROV1 cells assessed as cell growth at 10^-8 M after 48 hrs by sulforhodamine B assay; conditions: IGROV-1, 48 h, read-out: Activity
SF-268 [6] = test: Growth inhibition of human SF268 cells assessed as cell growth at 10^-8 M after 48 hrs by sulforhodamine B assay; conditions: SF-268, 48 h, read-out: Activity
UO-31 = test: Growth inhibition of human UO31 cells assessed as cell growth at 10^-5 M after 48 hrs by sulforhodamine B assay; conditions: UO-31, 48 h, read-out: Activity
DU-145 = test: Growth inhibition of human DU145 cells after 48 hrs by sulforhodamine B assay; conditions: DU-145, 48 h; for CC50: read-out: LC50 (the source's name)
Outline: (§1)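 Adherent cells in RPMI 1640 with 5% FBS and 2 mM L-glutamine were plated at 5000–40,000 cells/well and grown 24 h. Five concentrations (0.01–100 µM, DMSO stock) were added for 48 h at 37 °C. Cells were fixed with cold TCA (10% final) and stained with SRB, read at 515 nm. GI50 came from log concentration–growth curves against time-zero and control plates.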

RXF 393 = test: Growth inhibition of human RXF393 cells assessed as cell growth at 10^-5 M after 48 hrs by sulforhodamine B assay; conditions: RXF 393, 48 h, read-out: Activity
TK-10 = test: Growth inhibition of human TK10 cells after 48 hrs by sulforhodamine B assay; conditions: TK-10, 48 h; for CC50: read-out: LC50 (the source's name); outline: as §1
PC-3 = test: Growth inhibition of human PC3 cells assessed as cell growth at 10^-5 M after 48 hrs by sulforhodamine B assay; conditions: PC-3, 48 h, read-out: Activity
LOX IMVI [7] = test: Growth inhibition of human LOXIMVI cells assessed as cell growth at 10^-6 M after 48 hrs by sulforhodamine B assay; conditions: read-out: Activity
MCF7 = test: Growth inhibition of human MCF7 cells after 48 hrs by sulforhodamine B assay; conditions: MCF7, 48 h; for CC50: read-out: LC50 (the source's name); outline: as §1
UACC-62 = test: Growth inhibition of human UACC62 cells assessed as cell growth at 10^-4 M after 48 hrs by sulforhodamine B assay; conditions: UACC-62, 48 h, read-out: Activity
HL-60(TB) = test: Growth inhibition of human HL-60(TB) cells assessed as cell growth at 10^-4 M after 48 hrs by sulforhodamine B assay; conditions: HL-60, 48 h, read-out: Activity
Outline: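 HL-60(TB) suspension cells were treated 48 h at 37 °C within the five-dose series (0.01–100 µM), fixed with 16% final TCA and SRB-stained, read at 515 nm. Percentage growth at each concentration = (Ti−Tz)/(C−Tz)×100, or (Ti−Tz)/Tz×100 when Ti<Tz, with time-zero (Tz) and untreated control (C) plates.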

UACC-257 [8] = test: Growth inhibition of human UACC257 cells assessed as cell growth at 10^-4 M after 48 hrs by sulforhodamine B assay; conditions: UACC-257, 48 h, read-out: Activity
LOX IMVI [9] = test: Growth inhibition of human LOXIMVI cells assessed as cell growth at 10^-5 M after 48 hrs by sulforhodamine B assay; conditions: read-out: Activity
SF-268 [10] = test: Growth inhibition of human SF268 cells after 48 hrs by sulforhodamine B assay; conditions: SF-268, 48 h; for CC50: read-out: LC50 (the source's name); outline: as §1
SNB-19 [11] = test: Growth inhibition of human SNB19 cells assessed as cell growth at 10^-6 M after 48 hrs by sulforhodamine B assay; conditions: SNB-19, 48 h, read-out: Activity
SK-OV-3 = test: Growth inhibition of human SKOV3 cells after 48 hrs by sulforhodamine B assay; conditions: SK-OV-3, 48 h; for CC50: read-out: LC50 (the source's name)
Outline: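 Five-dose NCI 60 screen at 0.01, 0.1, 1, 10 and 100 µM, 48 h exposure after 24 h preincubation, in RPMI 1640 with 5% FBS and 2 mM glutamine. Fixed with TCA (10% final for adherent cells, 16% for suspension cells), stained with SRB, A515 read. Percent growth uses time-zero (Tz), control and treated plates. GI50, TGI and LC50 are read from the dose-response curves.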

SMILES	growth at 0.1 µM (NCI-H460) [%]	growth at 1 µM (A549) [%]	CC50 (UACC-257 [1]) [µM]	growth at 0.01 µM (MDA-MB-435) [%]	growth at 0.1 µM [2] [%]	growth at 100 µM (OVCAR-8) [%]	growth at 100 µM (SNB-19 [3]) [%]	growth at 0.1 µM (IGROV-1 [4]) [%]	growth at 0.01 µM (IGROV-1 [5]) [%]	growth at 0.01 µM (SF-268 [6]) [%]	growth at 10 µM (UO-31) [%]	TGI (DU-145) [µM]	CC50 (DU-145) [µM]	growth at 10 µM (RXF 393) [%]	TGI (TK-10) [µM]	CC50 (TK-10) [µM]	growth at 10 µM (PC-3) [%]	growth at 1 µM (LOX IMVI [7]) [%]	CC50 (MCF7) [µM]	growth at 100 µM (UACC-62) [%]	further results
O=S(=O)(Nc1ccc(Cl)cc1)c1ccc2nc(-c3ccccc3)c(-c3ccccc3)nc2c1	105	87	> 100	97	98	72	83	101	102	94	6	> 100	> 100	-41	> 100	> 100	-12	89	> 100	62	growth at 100 µM (HL-60(TB)): 45%; growth at 100 µM (UACC-257 [8]): 67%; growth at 10 µM (LOX IMVI [9]): 3%; TGI (SF-268 [10]): > 100 µM; CC50 (SF-268 [10]): > 100 µM; growth at 1 µM (SNB-19 [11]): 89%; TGI (SK-OV-3): > 100 µM; CC50 (SK-OV-3): > 100 µM
O=S(=O)(Nc1ccccn1)c1ccc2nc(-c3ccccc3)c(-c3ccccc3)nc2c1	106	96	> 100	99	94	46	62	104	103	93	-5	> 100	> 100	-44	> 100	> 100	-12	88	> 100	64	GI50 (MCF7): 2.18 µM; growth at 100 µM (HL-60(TB)): 29%; growth at 100 µM (UACC-257 [8]): 53%; growth at 10 µM (LOX IMVI [9]): -93%; TGI (SF-268 [10]): > 100 µM; CC50 (SF-268 [10]): > 100 µM; growth at 1 µM (SNB-19 [11]): 87%; GI50 (SK-OV-3): 3.58 µM; TGI (SK-OV-3): > 100 µM; CC50 (SK-OV-3): > 100 µM
